# In ChEMBL document CHEMBL4184147, “Polyphenolic Phytochemicals in Cancer Prevention and Therapy: Bioavailability versus Bioefficacy” (J Med Chem, 2017):
# Tests used:
# [1] = tested on: NCI-H460; assay: Cytotoxicity against human NCI-H460 cells assessed as cell viability at 41 uM after 48 hrs by MTT assay; format: functional; conditions: NCI-H460, 48 h, read-out: Activity
# [2] = tested on: BXPC-3; assay: Cytotoxicity against human BxPC3 cells assessed as decrease in cell viability after 48 hrs by MTT assay; format: functional, cell-based; conditions: BXPC-3, 48 h
# [3] = tested on: MDA-MB-231; assay: Cytotoxicity against human MDA-MB-231 cells assessed as decrease in cell viability after 48 hrs by trypan blue exclusion and LDH release; conditions: MDA-MB-231, 48 h
# [4] = tested on: A549; assay: Cytotoxicity against human A549 cells assessed as cell viability at 41 uM after 48 hrs by MTT assay; format: functional; conditions: A549, 48 h, read-out: Activity
# [5] = tested on: Mus musculus; assay: (§1) Tmax in mouse at 100 mg/kg, po by HPLC method; format: ADME, organism-based; conditions: in vivo
# Method in brief: (§2)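 Given orally in a self-microemulsifying delivery system (60% surfactant, emulsifier OP:Cremophor EL 1:1; 30% PEG 400 cosurfactant; 10% ethyl oleate oil), total volume no more than 100 μL. Plasma levels measured by previously described methods.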
# [6] = tested on: MDA-MB-231; assay: Cytotoxicity against human MDA-MB-231 cells assessed as cell viability at 41 uM after 48 hrs by MTT assay; format: functional; conditions: MDA-MB-231, 48 h, read-out: Activity
# [7] = tested on: U-87 MG; assay: Cytotoxicity against human U87 cells assessed as decrease in cell viability after 48 hrs by trypan blue exclusion and LDH release
# [8] = tested on: COLO 201; assay: Cytotoxicity against human COLO201 cells assessed as cell viability at 41 uM after 48 hrs by MTT assay; format: functional; conditions: COLO 201, 48 h, read-out: Activity
# [9] = tested on: HT-29; assay: Cytotoxicity against human HT-29 cells assessed as cell viability at 41 uM after 48 hrs by MTT assay; format: functional; conditions: HT-29, 48 h, read-out: Activity
# [10] = tested on: NCI-H460; assay: Cytotoxicity against human NCI-H460 cells assessed as decrease in cell viability after 48 hrs by MTT assay; format: functional, cell-based; conditions: NCI-H460, 48 h
# [11] = Cmax in mouse at 10 mg/kg, iv by LC-MS/MS method; format: ADME, organism-based; set-up: dose 10 mg/kg, route intravenous; conditions: in vivo
# Method in brief: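 Mouse iv dosing used polyphenol dissolved in DMSO:ethanol (2:1), with total injected volume never above 30 μL. Plasma levels were measured by previously described methods.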
# [12] = Cytotoxicity against human MML1 cells assessed as decrease in cell viability after 48 hrs by MTT assay; format: functional, cell-based
# [13] = tested on: PANC-1; assay: Cytotoxicity against human PANC1 cells assessed as decrease in cell viability after 48 hrs by MTT assay; format: functional, cell-based; conditions: PANC-1, 48 h
# [14] = tested on: T47D; assay: Cytotoxicity against human T47D cells assessed as cell viability at 41 uM after 48 hrs by MTT assay; format: functional; conditions: read-out: Activity
# [15] = tested on: COLO 201; assay: Cytotoxicity against human COLO201 cells assessed as decrease in cell viability after 48 hrs by trypan blue exclusion and LDH release; conditions: COLO 201, 48 h
# [16] = tested on: T47D; assay: Cytotoxicity against human T47D cells assessed as decrease in cell viability after 48 hrs by trypan blue exclusion and LDH release
# [17] = tested on: SK-MEL-2; assay: Cytotoxicity against human SK-MEL-2 cells assessed as decrease in cell viability after 48 hrs by MTT assay; format: functional, cell-based; conditions: SK-MEL-2, 48 h
# [18] = tested on: A549; assay: Cytotoxicity against human A549 cells assessed as decrease in cell viability after 48 hrs by trypan blue exclusion and LDH release; conditions: A549, 48 h
# [19] = tested on: U-87 MG; assay: Cytotoxicity against human U87 cells assessed as cell viability at 41 uM after 48 hrs by MTT assay; format: functional, U-87MG ATCC; conditions: read-out: Activity
# [20] = tested on: BXPC-3; assay: Cytotoxicity against human BxPC3 cells assessed as cell viability at 41 uM after 48 hrs by MTT assay; format: functional; conditions: BXPC-3, 48 h, read-out: Activity
# [21] = tested on: Lipid bilayer; assay: Induction of DOPC/n-decane bilayer property changes assessed as concentration required to double gramicidin-induced quencher influx rate by […]
# [22] = tested on: SK-MEL-2; assay: Cytotoxicity against human SK-MEL-2 cells assessed as cell viability at 41 uM after 48 hrs by MTT assay; format: functional; conditions: SK-MEL-2, 48 h, read-out: Activity
# [23] = Plasma concentration in mouse at 10 mg/kg, iv at 60 mins by LC-MS/MS method; format: ADME, organism-based
# Method in brief: (§3)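 For IV dosing, compound dissolved in DMSO:ethanol (2:1), total volume no more than 30 μL. For oral dosing, compound given in a self-microemulsifying delivery system (60% surfactant, emulsifier OP:Cremophor EL 1:1; 30% PEG 400; 10% ethyl oleate), total volume no more than 100 μL. Plasma levels measured by previously described methods.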
# [24] = tested on: LN-229; assay: Cytotoxicity against human LN229 cells assessed as cell viability at 41 uM after 48 hrs by MTT assay; format: functional; conditions: LN-229, 48 h, read-out: Activity
# [25] = tested on: HT-29; assay: Cytotoxicity against human HT-29 cells assessed as decrease in cell viability after 48 hrs by trypan blue exclusion and LDH release; conditions: HT-29, 48 h
# [26] = Plasma concentration in mouse at 100 mg/kg, po at 60 mins by LC-MS/MS method; format: ADME, organism-based; method in brief: as §3
# [27] = tested on: PANC-1; assay: Cytotoxicity against human PANC1 cells assessed as cell viability at 41 uM after 48 hrs by MTT assay; format: functional; conditions: PANC-1, 48 h, read-out: Activity
# [28] = tested on: LN-229; assay: Cytotoxicity against human LN229 cells assessed as decrease in cell viability after 48 hrs by trypan blue exclusion and LDH release; conditions: LN-229, 48 h
# [29] = Cytotoxicity against human MML1 cells assessed as cell viability at 41 uM after 48 hrs by MTT assay; format: functional; conditions: read-out: Activity
# [30] = tested on: Mus musculus; assay: (§4) Cmax in mouse at 100 mg/kg, po by HPLC method; format: ADME, organism-based; set-up: dose 100 mg/kg, route oral; conditions: in vivo
# Method in brief: (§5)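 For oral dosing, polyphenol was dissolved in a self-microemulsifying delivery system: 60% surfactant (emulsifier OP:Cremophor EL 1:1), 30% cosurfactant (PEG 400) and 10% oil (ethyl oleate). Total volume given was never above 100 μL. Plasma levels were quantified by previously described methods.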
# [31] = tested on: COLO 201; assay: Cytotoxicity against human COLO201 cells assessed as cell viability at 14 uM after 48 hrs by MTT assay; format: functional; conditions: COLO 201, 48 h, read-out: Activity
# [32] = tested on: U-87 MG; assay: Cytotoxicity against human U87 cells assessed as cell viability at 14 uM after 48 hrs by MTT assay; format: functional, U-87MG ATCC; conditions: read-out: Activity
# [33] = tested on: HT-29; assay: Cytotoxicity against human HT-29 cells assessed as cell viability at 14 uM after 48 hrs by MTT assay; format: functional; conditions: HT-29, 48 h, read-out: Activity
# [34] = tested on: A549; assay: Cytotoxicity against human A549 cells assessed as cell viability at 14 uM after 48 hrs by MTT assay; format: functional; conditions: A549, 48 h, read-out: Activity
# [35] = as §1; format: ADME, organism-based; conditions: in vivo; method in brief: as §2
# [36] = tested on: MDA-MB-231; assay: Cytotoxicity against human MDA-MB-231 cells assessed as cell viability at 14 uM after 48 hrs by MTT assay; format: functional; conditions: MDA-MB-231, 48 h, read-out: Activity
# [37] = tested on: PANC-1; assay: Cytotoxicity against human PANC1 cells assessed as cell viability at 14 uM after 48 hrs by MTT assay; format: functional; conditions: PANC-1, 48 h, read-out: Activity
# [38] = tested on: NCI-H460; assay: Cytotoxicity against human NCI-H460 cells assessed as cell viability at 14 uM after 48 hrs by MTT assay; format: functional; conditions: NCI-H460, 48 h, read-out: Activity
# [39] = tested on: SK-MEL-2; assay: Cytotoxicity against human SK-MEL-2 cells assessed as cell viability at 14 uM after 48 hrs by MTT assay; format: functional; conditions: SK-MEL-2, 48 h, read-out: Activity
# [40] = tested on: LN-229; assay: Cytotoxicity against human LN229 cells assessed as cell viability at 14 uM after 48 hrs by MTT assay; format: functional; conditions: LN-229, 48 h, read-out: Activity
# [41] = tested on: BXPC-3; assay: Cytotoxicity against human BxPC3 cells assessed as cell viability at 14 uM after 48 hrs by MTT assay; format: functional; conditions: BXPC-3, 48 h, read-out: Activity
# [42] = tested on: Homo sapiens; assay: Renal toxicity in patient assessed as decrease in glomerular flow rate at 1400 mg/m'2, iv administered as bolus dose measured after 24 hrs relative to control; format: organism-based; set-up: scale not given: the % may be the effect or the level left; conditions: in vivo
# [43] = tested on: T47D; assay: Cytotoxicity against human T47D cells assessed as cell viability at 14 uM after 48 hrs by MTT assay; format: functional; conditions: read-out: Activity
# [44] = Cytotoxicity against human MML1 cells assessed as cell viability at 14 uM after 48 hrs by MTT assay; format: functional; conditions: read-out: Activity
# [45] = Tmax in mouse at 10 mg/kg, iv by LC-MS/MS method; format: ADME, organism-based; conditions: in vivo; method in brief: as §3
# [46] = as §4; format: ADME, organism-based; set-up: dose 100 mg/kg, route oral; conditions: in vivo; method in brief: as §5
smiles,measurement,setting,value
COc1cc(/C=C/C(=O)CC(=O)/C=C/c2ccc(O)c(OC)c2)ccc1O [CURCUMIN],viability at 41 µM,[1],95%
same,IC50,[2],29 µM
same,IC50,[3],12 µM
same,viability at 41 µM,[4],96%
same,Tmax,[5],15 min
same,viability at 41 µM,[6],90%
same,IC50,[7],16 µM
same,viability at 41 µM,[8],81%
same,viability at 41 µM,[9],83%
same,IC50,[10],15 µM
same,Cmax,[11],81 µM
same,IC50,[12],19 µM
same,IC50,[13],53 µM
same,viability at 41 µM,[14],88%
same,IC50,[15],18 µM
same,IC50,[16],19 µM
same,IC50,[17],36 µM
same,IC50,[18],18 µM
same,viability at 41 µM,[19],92%
same,viability at 41 µM,[20],102%
same,Activity,[21],8.6 µM
same,viability at 41 µM,[22],97%
same,concentration at 1 h,[23],< 1 µM
same,viability at 41 µM,[24],91%
same,IC50,[25],14 µM
same,concentration at 1 h,[26],< 1 µM
same,viability at 41 µM,[27],99%
same,IC50,[28],15 µM
same,viability at 41 µM,[29],105%
same,Cmax,[30],27 µM
O=c1c(O)c(-c2ccc(O)c(O)c2)oc2cc(O)cc(O)c12 [QUERCETIN],viability at 14 µM,[31],101%
same,IC50,[2],16 µM
same,viability at 14 µM,[32],97%
same,IC50,[3],20 µM
same,viability at 14 µM,[33],94%
same,viability at 14 µM,[34],104%
same,Tmax,[35],15 min
same,IC50,[7],23 µM
same,IC50,[10],12 µM
same,viability at 14 µM,[36],103%
same,viability at 14 µM,[37],102%
same,Cmax,[11],27 µM
same,IC50,[12],15 µM
same,IC50,[13],62 µM
same,IC50,[15],19 µM
same,IC50,[16],11 µM
same,IC50,[17],12 µM
same,viability at 14 µM,[38],95%
same,IC50,[18],13 µM
same,viability at 14 µM,[39],97%
same,viability at 14 µM,[40],106%
same,viability at 14 µM,[41],96%
same,concentration at 1 h,[23],< 1 µM
same,IC50,[25],18 µM
same,Activity,[42],20%
same,concentration at 1 h,[26],< 1 µM
same,viability at 14 µM,[43],100%
same,IC50,[28],12 µM
same,viability at 14 µM,[44],103%
same,Tmax,[45],5 min
same,Cmax,[46],8 µM
